Measurements published in ChEMBL document CHEMBL1124417, “Synthesis and hypertensive activity of neuropeptide Y fragments and analogues with modified N- or C-termini or D-substitutions” (1989).

Legend:
[1] = Relative potency measured as ratio of ED50 of NPY to ED50 of analogue; assay type: functional
[2] = test system: Rattus norvegicus; assay: Hypertensive potency in conscious rats after intra arterial administration.; assay type: functional
In short: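 Male Sprague-Dawley rats (240-280 g), conscious; catheters placed under pentobarbital anaesthesia (40 mg/kg) with ≥2 h recovery. Peptides in saline given intraarterially as 100-µL bolus. ΔMAP = posttreatment minus mean pretreatment saline zero values (n = 4).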

[3] = test system: Rattus norvegicus; assay: Mean arterial pressure was measured in conscious rats after intra arterial administration at 400 ug/kg dosage.; assay type: functional, Artery
In short: (§1)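 Conscious male Sprague-Dawley rats (240-280 g), catheterised under pentobarbital (40 mg/kg), ≥2 h recovery. Saline peptide solutions as intraarterial 100-µL bolus. MAP via pressure transducer, computed as [[…] + diastolic]. ΔMAP = value at 1 min minus mean pretreatment saline zero values (n = 4). Means ± SEM, n ≥ 3.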

[4] = test system: Rattus norvegicus; assay: Mean arterial pressure was measured in conscious rats after intra arterial administration at 40 ug/kg dosage.; assay type: functional, Artery; in short: as §1

Compound | Ratio [1] | ED50 [2] | Delta MAP [3] | Delta MAP [4]
CC[C@H](C)[C@H](NC(=O)[C@H](Cc1ccc(O)cc1)NC(=O)[C@H](Cc1c[nH]cn1)NC(=O)[C@H](CCCN=C(N)N)NC(=O)[C@H](CC(C)C)NC(=O)[C@H](C)NC(=O)[C@H](CO)NC(=O)[C@H](Cc1ccc(O)cc1)NC(=O)[C@H](Cc1ccc(O)cc1)NC(=O)[C@H](CCCN=C(N)N)NC(=O)[C@H](C)NC(=O)[C@H](CC(C)C)NC(=O)[C@H](CC(=O)O)NC(=O)[C@H](CCC(=O)O)NC(=O)[C@H](C)NC(=O)[C@@H]1CCCN1C(=O)[C@H](C)NC(=O)[C@H](CC(=O)O)NC(=O)[C@H](CCC(=O)O)NC(=O)[C@H](C)NC(=O)[C@@H]1CCCN1C(=O)[C@H](CC(N)=O)NC(=O)[C@H](CC(=O)O)NC(=O)[C@@H]1CCCN1C(=O)[C@H](CCCCN)NC(=O)[C@H](CO)NC(=O)[C@@H]1CCCN1C(=O)[C@@H](N)Cc1ccc(O)cc1)C(=O)N[C@@H](CC(N)=O)C(=O)N[C@@H](CC(C)C)C(=O)N[C@H](C(=O)N[C@H](C(=O)N[C@@H](CCCN=C(N)N)C(=O)N[C@@H](CCC(N)=O)C(=O)N[C@@H](CCCN=C(N)N)C(=O)O)[C@@H](C)O)[C@@H](C)CC | 0.7 |  |  | 
H-YPSKPDNPGEDAPA-OH |  | > 0.4 mg/kg | <5 | <5
CC[C@H](C)[C@H](NC(=O)[C@H](Cc1ccc(O)cc1)NC(=O)[C@@H](N)Cc1c[nH]cn1)C(=O)N[C@@H](CC(N)=O)C(=O)N[C@@H](CC(C)C)C(=O)N[C@H](C(=O)N[C@H](C(=O)N[C@@H](CCCN=C(N)N)C(=O)N[C@@H](CCC(N)=O)C(=O)N[C@@H](CCCN=C(N)N)C(=O)N[C@@H](Cc1ccc(O)cc1)C(N)=O)[C@@H](C)O)[C@@H](C)CC |  | > 0.4 mg/kg | 7 | <5
